In ChEMBL document CHEMBL5620421, “2,6-Disubstituted 7-(naphthalen-2-ylmethyl)-7H-purines as a new class of potent antitubercular agents inhibiting DprE1” (Eur J Med Chem, 2023):
Converted amounts (≈) assume the structure as drawn. The source made the active and inactive calls. The rule behind the calls is not given here.

Columns and labels:
[1] = test system: Mycobacterium tuberculosis; assay: Antibacterial activity against Mycobacterium tuberculosis H37Rv (ATCC 27294) assessed as inhibition of bacterial growth incubated for 14 days; assay type: functional; settings: 336 h, time 14 day
How it was run: (§1)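 Micromethod MIC in Sula's semisynthetic medium. MIC is the lowest concentration inhibiting >99% of the mycobacterial population. Isoniazid was the standard drug.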

[2] = test system: Mycobacterium tuberculosis; assay: (§2) Antimycobacterial activity against isoniazid/ethambutol/rifampin/streptomycin/amikacin/gentamicin/clofazimine/ofloxacin […] MDR/XDR clinical isolate Mycobacterium tuberculosis PRAHA 1 assessed as inhibition of mycobacterial growth measured after 14 to 21 days of incubation by Sulas semisynthetic medium based assay; assay type: functional, organism-based; settings: time 14-21 day
How it was run: (§3)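 Clinical MDR/XDR M. tuberculosis isolates were tested by the Sula's semisynthetic medium micromethod. Compounds in DMSO at 1000 to 0.5 μmol/L, in twofold-type steps. Incubation at 37 °C, read at 14 and 21 days. MIC99 is the lowest concentration inhibiting >99% of growth. Drug resistance or susceptibility of each isolate is to amikacin, clofazimine, gentamicin, ofloxacin, streptomycin and the others listed.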

[3] = test system: Mycobacterium tuberculosis; assay: as §2, with “PRAHA 4” for “PRAHA 1”; assay type: functional, organism-based; settings: time 14-21 day; how it was run: as §3
[4] = test system: Mycobacterium tuberculosis; assay: as §2, with “9449/2007” for “PRAHA 1”; assay type: functional, organism-based; settings: time 14-21 day; how it was run: as §3
[5] = test system: Mycobacterium tuberculosis; assay: as §2, with “234/2005” for “PRAHA 1”; assay type: functional, organism-based; settings: time 14-21 day; how it was run: as §3
[6] = test system: Mycobacterium tuberculosis; assay: as §2, with “7357/1998” for “PRAHA 1”; assay type: functional, organism-based; settings: time 14-21 day; how it was run: as §3
[7] = test system: Mycobacterium tuberculosis; assay: as §2, with “8666/2010” for “PRAHA 1”; assay type: functional, organism-based; settings: time 14-21 day; how it was run: as §3
[8] = test system: Mycobacterium tuberculosis; assay: Antibacterial activity against Mycobacterium tuberculosis H37Rv assessed as inhibition of bacterial growth by micro-broth dilution method; assay type: functional; how it was run: as §1
[9] = test system: Mycobacterium tuberculosis; assay: Antitubercular activity against Mycobacterium tuberculosis CNCTC My 331/88 (H37Rv) assessed as inhibition of bacterial growth measured after 14 days of incubation by Sulas semisynthetic medium based assay; assay type: functional; settings: 336 h, time 14 day; how it was run: as §1
[10] = test system: Mycobacterium tuberculosis; assay: Antitubercular activity against Mycobacterium tuberculosis CNCTC My 331/88 (H37Rv) assessed as inhibition of bacterial growth measured after 21 days of incubation by Sulas semisynthetic medium based assay; assay type: functional; settings: 504 h, time 21 day; how it was run: as §1
[11] = test system: Mycobacterium avium; assay: Antitubercular activity against Mycobacterium avium CNCTC My 330/88 assessed as inhibition of bacterial growth measured after 14 days of incubation by Sulas semisynthetic medium based assay; assay type: functional; settings: CNCTC My 330/88, 336 h, time 14 day
How it was run: (§4)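 M. avium was tested by the micromethod in Sula's semisynthetic medium. Compounds in DMSO at 1000 to 0.5 μmol/L. Incubation at 37 °C, read at 14 and 21 days. MIC is the lowest concentration giving >99% growth inhibition.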

[12] = test system: Mycobacterium avium; assay: Antitubercular activity against Mycobacterium avium CNCTC My 330/88 assessed as inhibition of bacterial growth measured after 21 days of incubation by Sulas semisynthetic medium based assay; assay type: functional; settings: CNCTC My 330/88, 504 h, time 21 day; how it was run: as §4
[13] = test system: Mycobacterium kansasii; assay: Antitubercular activity against Mycobacterium kansasii CNCTC My 235/80 assessed as inhibition of bacterial growth measured after 7 days of incubation by Sulas semisynthetic medium based assay; assay type: functional; settings: CNCTC My 235/80, 168 h, time 7 day
How it was run: (§5)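 Micromethod in Sula's semisynthetic medium. MIC is the lowest concentration inhibiting >99% of the mycobacterial population. Isoniazid was the standard.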

[14] = test system: Mycobacterium kansasii; assay: Antitubercular activity against Mycobacterium kansasii CNCTC My 235/80 assessed as inhibition of bacterial growth measured after 14 days of incubation by Sulas semisynthetic medium based assay; assay type: functional; settings: CNCTC My 235/80, 336 h, time 14 day; how it was run: as §5
[15] = test system: Mycobacterium kansasii; assay: Antitubercular activity against Mycobacterium kansasii CNCTC My 235/80 assessed as inhibition of bacterial growth measured after 21 days of incubation by Sulas semisynthetic medium based assay; assay type: functional; settings: CNCTC My 235/80, 504 h, time 21 day; how it was run: as §5
[16] = test system: HepG2; assay: Cytotoxicity against human HepG2 cells incubated for 24 hrs by MTT assay; assay type: functional, cell-based; settings: HepG2, 24 h
How it was run: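 HepG2 cells in DMEM with 10% FBS, seeded at 15 × 10³ cells/well and attached overnight. Exposed for 24 h to serial dilutions prepared from DMSO stocks, final DMSO ≤1%. Then given fresh medium with 0.5 mg/mL MTT for 1 h at 37 °C. Formazan dissolved in DMSO and read at 570 nm. IC50 from 4-parameter nonlinear regression; three independent experiments in triplicate, mean ± SD.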

[17] = Selectivity index, ratio of IC50 for cytotoxicity against human HepG2 cells by MTT assay to MIC99 for antitubercular activity against Mycobacterium tuberculosis CNCTC My 331/88 (H37Rv) assessed as inhibition of bacterial growth measured after 14 days of incubation; assay type: functional; settings: time 14 day
How it was run: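 HepG2 cells, 15 × 10³/well, were attached overnight and exposed 24 h to serial dilutions (DMSO ≤1%). Read by MTT at 0.5 mg/mL for 1 h and 570 nm. IC50 from 4-parameter regression, three independent experiments in triplicate. SI is HepG2 IC50 divided by H37Rv MIC99.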

[18] = test system: Staphylococcus aureus; assay: Antibacterial activity against Staphylococcus aureus C1947 assessed as inhibition of bacterial growth incubated for 24 to 48 hrs by microdilution broth method; assay type: functional, organism-based; settings: time 24-48 hrs
How it was run: (§6)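 Clinical isolates kept at –70 °C and subcultured twice on Mueller-Hinton agar, using the second subculture. Broth microdilution in Mueller-Hinton broth at pH 7.4 with two-fold serial compound dilutions and DMSO ≤1% final. Inoculum was 10 μL of a 1.5 × 10⁸ CFU/mL suspension. Incubated at 36 °C ± 1 °C and read at 24 h and 48 h. MIC taken as 95% growth inhibition.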

[19] = test system: Staphylococcus aureus; assay: Antibacterial activity against methicilin-resistant Staphylococcus aureus C1923 assessed as inhibition of bacterial growth incubated for 24 to 48 hrs by microdilution broth method; assay type: functional, organism-based; settings: time 24-48 hrs
How it was run: (§7)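 Clinical isolates, stored at −70 °C, were passaged twice on Mueller-Hinton agar. Broth microdilution in Mueller-Hinton broth, pH 7.4, with twofold serial dilutions. DMSO was at most 1% final. Inoculum 1.5 × 10⁸ CFU/mL suspension. MIC is 95% growth inhibition, read after 24 and 48 h at 36 °C.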

[20] = test system: Staphylococcus epidermidis; assay: Antibacterial activity against Staphylococcus epidermidis C1936 assessed as inhibition of bacterial growth incubated for 24 to 48 hrs by microdilution broth method; assay type: functional, organism-based; settings: time 24-48 hrs; how it was run: as §6
[21] = test system: Enterococcus faecium; assay: Antibacterial activity against vancomycin-resistant Enterococcus faecium assessed as inhibition of bacterial growth incubated for 24 to 48 hrs by microdilution broth method; assay type: functional, organism-based; settings: time 24-48 hrs; how it was run: as §7
[22] = test system: Escherichia coli; assay: Antibacterial activity against Escherichia coli A1235 assessed as inhibition of bacterial growth incubated for 24 to 48 hrs by microdilution broth method; assay type: functional, organism-based; settings: time 24-48 hrs; how it was run: as §6
[23] = test system: Klebsiella pneumoniae; assay: Antibacterial activity against ESBL negative Klebsiella pneumoniae C1950 assessed as inhibition of bacterial growth incubated for 24 to 48 hrs by microdilution broth method; assay type: functional, organism-based; settings: time 24-48 hrs; how it was run: as §6
[24] = test system: Klebsiella pneumoniae; assay: Antibacterial activity against ESBL positive Klebsiella pneumoniae C1914 assessed as inhibition of bacterial growth incubated for 24 to 48 hrs by microdilution broth method; assay type: functional, organism-based; settings: time 24-48 hrs; how it was run: as §6
[25] = test system: Pseudomonas aeruginosa; assay: Antibacterial activity against multidrug-resistant Pseudomonas aeruginosa A1245 assessed as inhibition of bacterial growth incubated for 24 to 48 hrs by microdilution broth method; assay type: functional, organism-based; settings: time 24-48 hrs; how it was run: as §7

Compound `O=C1CCc2c(OC[C@]3(O)CCN(c4c(F)cc(Cl)cc4F)C[C@H]3O)ccc(F)c2N1` [QUABODEPISTAT] has an MIC [1] of 0.5 ng/mL (≈ 1.09 nM).

Work on `COc1ncnc(Cn2cc(C(=O)NCCO)c3ncc(C)cc32)c1C` [TBA-7371] yielded an MIC [1] of 640 ng/mL (≈ 1800 nM).

With GENTAMICIN the MIC99 [2] was 1 µM, the MIC99 [3] was 0.5 µM and the MIC99 [4] was 1 µM. For the same compound, the MIC99 [5] was 0.25 µM, the MIC99 [6] was 1 µM and the MIC99 [7] was 2 µM.

In the case of `C[C@H]1COC2(CCN(c3nc(=O)c4cc(C(F)(F)F)cc([N+](=O)[O-])c4s3)CC2)O1` [BTZ-043], the MIC [8] is reported as 1 ng/mL (≈ 2.32 nM).

Compound `O=c1nc(N2CCN(CC3CCCCC3)CC2)sc2c([N+](=O)[O-])cc(C(F)(F)F)cc12` [MACOZINONE] has an MIC [8] of no more than 0.19 ng/mL.

In the case of `CN(c1nc2ncn(Cc3ccc4ccccc4c3)c2c(=O)[nH]1)C1CC1`, the MIC99 [9] is reported as 16 µM (≈ 5.53 µg/mL), the MIC99 [10] is reported as 16 µM (≈ 5.53 µg/mL) and the MIC99 [11] is reported as greater than 500 µM. It also gave an MIC99 [12] greater than 500 µM, an MIC99 [13] of 125 µM (≈ 43.2 µg/mL) and an MIC99 [14] of 250 µM (≈ 86.4 µg/mL). The MIC99 [15] was 500 µM (≈ 173 µg/mL), the IC50 [16] was greater than 125 µM and the “Selectivity Index” value [17] was greater than 7.8. For the same compound, the Activity [18] was “inactive”, the Activity [19] was “inactive” and the Activity [20] was “inactive”. The Activity [21] was “inactive”, the Activity [22] was “inactive” and the Activity [23] was “inactive”. For the same compound, the Activity [24] was “inactive” and the Activity [25] was “inactive”.

For `c1ccc2cc(Cn3cnc4nc(N5CCOCC5)nc(NC5CCCCC5)c43)ccc2c1`, the MIC99 [9] was 32 µM (≈ 14.2 µg/mL), the MIC99 [10] was 64 µM (≈ 28.3 µg/mL) and the MIC99 [11] was greater than 500 µM. For the same compound, the MIC99 [12] was greater than 500 µM, the MIC99 [13] was 64 µM (≈ 28.3 µg/mL) and the MIC99 [14] was 125 µM (≈ 55.3 µg/mL). For the same compound, the MIC99 [15] was 250 µM (≈ 111 µg/mL), the IC50 [16] was 18.9 µM and the “Selectivity Index” value [17] was 0.59. The Activity [18] was “inactive”, the Activity [19] was “inactive” and the Activity [20] was “inactive”. For the same compound, the Activity [21] was “inactive”, the Activity [22] was “inactive” and the Activity [23] was “inactive”. The Activity [24] was “inactive” and the Activity [25] was “inactive”.
